The record followed here is ChEMBL document CHEMBL3588824, “Bioactive Diterpenoids from the Leaves of Callicarpa macrophylla” (J Nat Prod, 2015).

Assay [1] concerns PC-12. Briefly: Stimulation of neurite outgrowth in rat PC12 cells incubated for 96 hrs in absence of 20 ng/ml NGF by phase contrast microscopy. The class given is functional, cell-based.
Assay [2] deals with PC-12. Description: Stimulation of nerve growth factor-mediated neurite outgrowth in rat PC12 cells incubated for 96 hrs in presence of 20 ng/ml NGF by phase contrast microscopy. It counts as functional, cell-based. In short, it runs like this:
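PC12 cells (DMEM, 5% FBS, 5% HS, 37 °C, 5% CO2) were detached with 1 mM EGTA/PBS for 15 min and seeded on poly-L-lysine at 3 × 10^4 cells/well. After 24 h they got test medium (1% FBS, 1% HS, 20 ng/mL NGF, graded compound levels) for 96 h. Cells were scored by phase contrast (neurite ≥ soma diameter) as % neurite-bearing; triplicates; EC50 by regression.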

Setting [3] is: Rattus norvegicus, PC-12, 96 h, read-out: EC50.

The structures appear in SMILES notation. Activity calls are given as the source filed them. No cut-off for these calls is given here. Where only a bound is given, the exact number is not on record here.

The EC50 is the concentration needed to bring the measured effect to its halfway point. Turning to `CC(C)c1ccc2c(c1)C(=O)C[C@H]1[C@](C)(C(=O)O)CCC[C@]21C`, the outcome in the assay on PC-12 [1] was inactive. Also, the EC50 entry in the assay on PC-12 [2] (pc-12) was “Not Active”.

For `CC(C)[C@@]12CC[C@@]3(CC[C@H]4[C@](C)(C(=O)O)CCC[C@]4(C)C3=O)[C@@H]1O2`, the EC50 in the assay with PC-12 [2] (setting [3]) was greater than 30 µM.

As for `C=C(C)c1ccc2c(c1)CC[C@H]1[C@](C)(C(=O)O)CCC[C@]21C`, the EC50 in the assay on PC-12 [2] (setting [3]) was greater than 30 µM.

Consider `C=C[C@@]1(C)CC[C@H]2C(=CC[C@@H]3[C@]2(C)CCC[C@@]3(C)O)[C@H]1O`, for which the result with PC-12 [1] was inactive. In the assay on PC-12 [2] (pc-12), the EC50 entry was “Not Active”.

As for `C=C[C@@]1(C)CC[C@H]2C(=CC[C@H]3[C@](C)(CO)CCC[C@]23C)[C@H]1O`, the EC50 with PC-12 [2] (setting [3]) worked out at 7.6 µM.

Take `CC(C)[C@]12CC[C@@]34O[C@@]3(CC[C@H]3[C@](C)(C(=O)O)CCC[C@@]34C)[C@H]1O2`: in the assay with PC-12 [1], the result was inactive. Further, the half-maximal effective concentration (EC50) result in the assay with PC-12 [2] (pc-12) was “Not Active”.

As for `CC(C)[C@@]12C=C3[C@@H](O)C[C@@H]4[C@@](C)(C(=O)O)CCC[C@@]4(C)[C@]3(CC1)OO2`, in the assay with PC-12 [2] (setting [3]), the EC50 was 10.6 µM.

Take `C=C1CC[C@H]2C(C)(C)C(=O)CC[C@]2(C)[C@H]1CC/C(C)=C/C(=O)O`: the EC50 with PC-12 [2] (setting [3]) was 6 µM.

Take `CC(C)c1ccc2c(c1)[C@H](O)C[C@H]1[C@](C)(C(=O)O)CCC[C@]21C`: the result with PC-12 [1] was inactive. The EC50 entry with PC-12 [2] (pc-12) is on record as “Not Active”.

As for `CC(=O)OC[C@]1(O)C[C@]23CC[C@@H]4C(C)(C)C(=O)CC[C@@]4(C)[C@@H]2CC[C@@H]1C3`, the EC50 in the assay on PC-12 [2] (setting [3]) amounted to 11 µM.

Consider `C=C[C@@]1(C)CC[C@H]2C(=CC[C@@H]3[C@]2(C)CCC[C@@]3(C)C(=O)O)[C@H]1O`, for which the EC50 with PC-12 [2] (setting [3]) was determined as 16 µM.

With `C=C[C@@]1(C)CCC2=C(C1)[C@H](OC)C[C@H]1[C@](C)(C(=O)O)CCC[C@]21C`, in the assay with PC-12 [1], the result was inactive. Further, the EC50 entry in the assay with PC-12 [2] (pc-12) is recorded as “Not Active”.

As for `CC1(C)C(=O)CC[C@]2(C)[C@@H]1CC[C@]13C[C@@H](CC[C@H]12)[C@](O)(CO)C3`, the 50% effective concentration (EC50) with PC-12 [2] (setting [3]) turned out to be 19.7 µM.

On to `C=C[C@@]1(C)CCC2=C(C1)[C@H](OC)C[C@H]1[C@](C)(CO)CCC[C@]21C`, for which, in the assay on PC-12 [1], the result was inactive. In the assay with PC-12 [2] (pc-12), the EC50 entry was “Not Active”.
